The source made the active and inactive calls. No cut-off for these calls is given here.

The source of these data is ChEMBL document CHEMBL1123005, “1-Azacycloalkyl-1,4-benzodiazepin-2-ones with antianxiety-antidepressant actions” (J Med Chem, 1985).

Series [1] relates to Mus musculus. Put plainly: Effective dose against pentylenetetrazole intoxicity in mice administered orally. Format: functional.
For series [2], the system named is Mus musculus. Put plainly: Effective dose against tetrabenazine induced ptosis in mice administered orally. Format: functional. The method in brief:
(§1)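 Male DS mice, 20-27 g, groups of five. Compound given po or sc in saline or gum arabic at 0.1 mL/10 g. Tetrabenazine 50 mg/kg sc given 1, 4 or 24 h later. Ptosis scored 1-4 at 1 h after TBZ, with ridit transformation. Dose for 50% prevention by regression.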

Series [3] concerns Rattus norvegicus. The series can be described thus: Percent anticonflict effect in rats when administered through oral route at 16 mg/kg. Format: functional. In a few lines: (§2)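 Wistar rats in groups of 5-8, Geller-Seifter conflict procedure. Rats trained to lever-press for food on a variable-interval 60-s schedule. Oral dosing. A dose counted positive when shocks exceeded 12 or shock ratio exceeded 4 over four consecutive tone periods. ED50 with 95% limits by probit.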

Series [4] addresses GABA-A receptor; anion channel (Rattus norvegicus) (UniProt O09028+P15431+P18506+P18508+P19969+P20236+P23574+P23576+P28471+P28473+P30191+P62813+P63079+P63138+Q91ZM7+Q9ES14). Put plainly: Binding constant was determined by displacing potential to [3H]-diazepam binding in cerebral cortex homogenates of rat. Format: tissue-based. The method in brief: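 Wistar rat cerebral cortex homogenate incubated with compound and 2 nM [3H]diazepam at 0 °C for 60 min. Bound label trapped on glass filters and counted by scintillation. Ki = IC50/(1 + L/Kd).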

Series [5] relates to Mus musculus. The series can be described thus: Effective dose against tetrabenazine induced ptosis in mice administered subcutaneously. Format: functional. The note with it: sc. In a few lines: as §1
Series [6] is described as follows: Acute toxicity was measured in mice after peroral administration. Format: organism-based. The note with it: mouse, in vivo, po. The method in brief:
(§3)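 Male DS mice, 20-26 g, given compound orally; mortality checked the day after treatment in groups of 10. LD50 by probit method, or by up-and-down method of Brownlee et al. (n = 5) where estimated.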

In series [7] the test system is Mus musculus. Put plainly: Effective dose against pentylenetetrazole intoxicity in mice administered orally; NE = no effect at 200 mg/kg. Also noted: dose 200 mg/kg. Format: functional, organism-based.
The subject of series [8] is Rattus norvegicus. The series can be described thus: Percent inhibition against anticonflict effect in rats when administered through oral route; at 32 mg/kg. Format: functional. In a few lines:
as §2

The species named for series [9] is Rattus norvegicus. Put plainly: Inhibitory activity against uptake of [3H]norepinephrine into rat brain synaptosomes. Format: functional. In a few lines: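 P2 synaptosomes from male Wistar rat cerebral cortex incubated with [3H]norepinephrine at 37 °C for 20 min, with compound at 5-6 concentrations. Stopped by Krebs-Henseleit dilution and glass-fibre filtration, then scintillation counting. IC50 taken as the concentration giving 50% uptake inhibition.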

In series [10] the test system is Mus musculus. The series can be described thus: Effective dose against pentylenetetrazole intoxicity in mice administered through subcutaneous route; NE = no effect at 10 mg/kg. Format: functional, organism-based. Also noted: dose 10 mg/kg.
Series [11] relates to Mus musculus. The series can be described thus: Effective dose against pentylenetetrazole intoxicity in mice administered subcutaneously at 20 mg/kg. Format: functional. The note with it: sc, route subcutaneous.
Series [12] concerns Rattus norvegicus. Put plainly: Effective dose was evaluated by their anticonflict effect in rats when administered through oral route. Format: functional. The method in brief: as §2
The subject of series [13] is Mus musculus. Put plainly: Effective dose against tetrabenazine induced ptosis in mice administered subcutaneously at 50 mg/kg. Format: functional. The conditions noted are these: sc, route subcutaneous. In a few lines:
as §1

The test system of series [14] is Mus musculus. Put plainly: Effective dose against pentylenetetrazole intoxicity in mice administered through subcutaneous route. Format: functional. The conditions noted are these: sc.
Series [15] has as its system Rattus norvegicus. The series can be described thus: Percent inhibition was evaluated by their anticonflict effect in rats when administered through oral route at 32 mg/kg. Format: functional. The method in brief: as §2
For series [16], the system named is Mus musculus. Put plainly: Percent inhibition against pentylenetetrazole intoxicity in mice administered orally at 50 mg/kg. Format: functional. The note with it: route oral.
For series [17], the system named is Mus musculus. Put plainly: Percent inhibition against tetrabenazine induced ptosis in mice administered subcutaneously 50 mg/kg. Format: functional. The conditions noted are these: sc, route subcutaneous. In a few lines: as §1
The test system of series [18] is Mus musculus. Put plainly: Effective dose against pentylenetetrazole intoxicity in mice administered orally;NE = no effect at 50 mg/kg. Format: functional, organism-based. More on the design: dose 50 mg/kg.
The test system of series [19] is Rattus norvegicus. The series can be described thus: Percent inhibition was evaluated by their anticonflict effect in rats when administered through oral route at 8 mg/kg. Format: functional. The method in brief: as §2
Series [20] has as its system Mus musculus. Put plainly: Effective dose against tetrabenazine induced ptosis in mice administered orally. Format: functional. The conditions noted are these: po. The method in brief:
as §1

Series [21] can be described thus: Acute toxicity was measured in mice after peroral administration (1306-1666). Format: organism-based. The note with it: mouse, in vivo, po. In a few lines: as §3
The test system of series [22] is Mus musculus. Put plainly: Effective dose against tetrabenazine induced ptosis in mice administered through subcutaneous route. Format: functional. The conditions noted are these: sc. In a few lines:
as §1

Series [23] has as its system Mus musculus. The series can be described thus: Effective dose against pentylenetetrazole intoxicity in mice administered subcutaneously; NE = not effective at dose 10 mg/kg. Format: functional, organism-based. More on the design: dose 10 mg/kg.
The nature of series [24]: Acute toxicity was measured in mice after peroral administration (805-1213). The conditions noted are these: mouse, in vivo, po. Format: organism-based. The method in brief: as §3
Series [25] concerns Mus musculus. Put plainly: Effective dose against pentylenetetrazole intoxicity in mice administered orally; NE = no effect at dose 50 mg/kg. Format: functional, organism-based. More on the design: dose 50 mg/kg.
A short description of series [26]: Acute toxicity was measured in mice after peroral administration (1293-1506). Format: organism-based. The note with it: mouse, in vivo, po. In a few lines: as §3
Where [27] appears, read: Mus musculus, po, read-out: ED50.

On to `CN1CCC(N2C(=O)CN=C(c3ccccc3)c3cc(F)ccc32)CC1`, for which the median effective dose (ED50) in the series with Mus musculus [1] is 25.79 mg/kg; in the series with Mus musculus [1] (setting [27]), 30 mg/kg; in the series with Mus musculus [2] (setting [27]) it was 1.41 mg/kg. Besides, 16 mg/kg produced 20% inhibition in vivo in the series on Rattus norvegicus [3]. The same compound returned a K2 in [4] of 2.42 µM.

For `O=C1CN=C(c2ccccc2)c2ccccc2N1C1CCNCC1`, the figures for the ED50 in the series on Mus musculus [5] and in the series with Mus musculus [2] (setting [27]) were 0.06 mg/kg and 0.26 mg/kg, respectively. The compound also yielded an LD50 in series [6] of 1240 mg/kg. In addition, the ED50 result in the series with Mus musculus [7] and with Mus musculus [10] was “inactive” in each case. Moreover, the inhibition in vivo at 32 mg/kg in the series on Rattus norvegicus [8] turned out to be 20%. Also, the IC50 in the series listed under Rattus norvegicus [9] is 29 nM. Also, the K2 in series [4] turned out to be 1.3 µM.

For `CN1CCC(N2C(=O)CN=C(c3ccccc3)c3cc(Cl)ccc32)CC1`, the inhibition in vivo at 20 mg/kg in the series on Mus musculus [11] came to 50%. Moreover, the 50% effective dose (ED50) in the series with Mus musculus [5] was found to be 0.85 mg/kg; with Mus musculus [1] (setting [27]), 29.9 mg/kg; in the series on Mus musculus [2], 0.74 mg/kg; in the series on Mus musculus [2] (setting [27]), 0.58 mg/kg; in the series on Rattus norvegicus [12], 8.4 mg/kg.

With `CN1CCC(N2C(=O)CN=C(c3ccccc3Cl)c3cc(Cl)ccc32)CC1`, the figures for the ED50 with Mus musculus [1] (setting [27]), with Mus musculus [2] (setting [27]) and with Mus musculus [14] were 3.24 mg/kg, 26.1 mg/kg and 1.69 mg/kg, respectively. Also, the inhibition in vivo at 50 mg/kg with Mus musculus [13] was 23%. In the series filed under Rattus norvegicus [9], this compound yielded a concentration for half-maximal inhibition (IC50) of 39900 nM. This compound registered a K2 in series [4] of 0.021 µM.

`O=C1CN=C(c2ccccc2)c2cc(F)ccc2N1C1CCNCC1`: in the series with Mus musculus [2] (setting [27]), the ED50 worked out at 0.39 mg/kg. Moreover, the inhibition in vivo at 32 mg/kg in the series on Rattus norvegicus [15] amounted to 60%. The half-inhibitory concentration (IC50) in the series filed under Rattus norvegicus [9] was 59 nM. The compound also registered an inhibition in vivo at 50 mg/kg with Mus musculus [16] of 12.5%. The compound further yielded a K2 in [4] of 2 µM.

`CN1CCC(N2C(=O)CN=C(c3ccccc3F)c3cc(Cl)c(Cl)cc32)CC1` came in with an inhibition in vivo at 50 mg/kg with Mus musculus [17] of 64%. Further, the ED50 result in the series with Mus musculus [18] and in the series with Mus musculus [10] was “inactive” each time. For the same compound, in series [4], the K2 was 0.8 µM.

For the compound `O=C1CN=C(c2ccccc2F)c2cc(Cl)ccc2N1C1CCNC1` (stereo not drawn), the inhibition in vivo at 8 mg/kg in the series with Rattus norvegicus [19] came out at 60%. Moreover, the median effective dose (ED50) was found to be 28.9 mg/kg with Mus musculus [5], 20.1 mg/kg in the series with Mus musculus [1] (setting [27]) and 0.4 mg/kg in the series on Mus musculus [20]. This compound also registered a K2 in [4] of 0.73 µM.

As to `O=C1CN=C(c2ccccc2F)c2cc(Cl)ccc2N1C1CCNCC1`, the ED50 in the series on Mus musculus [5] came to 0.08 mg/kg; in the series on Mus musculus [1], 11.39 mg/kg; in the series on Mus musculus [1] (setting [27]) it was 14.2 mg/kg; with Mus musculus [2], 0.67 mg/kg; in the series with Mus musculus [2] (setting [27]), 0.76 mg/kg; in the series with Rattus norvegicus [12], 6.51 mg/kg. Moreover, the LD50 in series [21] was found to be 1480 mg/kg. This compound registered an IC50 in the series listed under Rattus norvegicus [9] of 118 nM. In series [4], the K2 amounted to 0.036 µM.

`CCOC(=O)N1CCC(N2C(=O)CN=C(c3ccccc3)c3ccccc32)CC1` registered a median effective dose (ED50) in the series with Mus musculus [22] of 0.65 mg/kg. For the same compound, in the series with Mus musculus [23], the ED50 result was “inactive”. The compound further came in with a K2 in series [4] of 2.3 µM.

With `O=C1CN=C(c2ccccc2F)c2cc(F)ccc2N1C1CCNCC1`, the ED50 with Mus musculus [1] is 27.55 mg/kg; in the series with Mus musculus [1] (setting [27]), 32.1 mg/kg; in the series with Mus musculus [2] (setting [27]), 0.38 mg/kg. For the same compound, in the series on Rattus norvegicus [15], the inhibition in vivo at 32 mg/kg turned out to be 50%. In addition, in [24], the 50% lethal dose (LD50) was 939 mg/kg. The compound further gave a half-maximal inhibitory concentration (IC50) in the series filed under Rattus norvegicus [9] of 79 nM. Further, the K2 in [4] came out at 0.15 µM.

Take `O=C1CN=C(c2ccccc2)c2cc(Cl)ccc2N1C1CCNCC1`: the ED50 in the series on Mus musculus [5] is 0.172 mg/kg; in the series with Mus musculus [1] (setting [27]), 36.5 mg/kg; in the series on Mus musculus [2] it was 0.48 mg/kg; in the series with Mus musculus [2] (setting [27]), 0.48 mg/kg; in the series on Rattus norvegicus [12] it was 11.8 mg/kg. Besides, the ED50 entry in the series with Mus musculus [25] and in the series with Mus musculus [10] was “inactive” each time. The same compound had an IC50 in the series filed under Rattus norvegicus [9] of 172 nM. The same compound displayed an LD50 in series [26] of 1390 mg/kg. For the same compound, in [4], the K2 amounted to 0.35 µM.

As a reminder, the ED50 is the midpoint of the dose-response relation. A word on the inhibition in vivo: it is the share of the control response that was lost under treatment. Read a low inhibition in vivo as a weak effect. A word on the LD50: it is the dose expected to kill half of the subjects tested. For orientation: IC50 means the point on the concentration scale where inhibition reaches its midpoint.
